The text below walks through data of ChEMBL document CHEMBL3259770, “Structure-activity relationship studies of the tricyclic indoline resistance-modifying agent” (J Med Chem, 2014).

Data set [1] deals with Staphylococcus aureus. The data set can be described thus: Antibacterial activity against methicillin-resistant Staphylococcus aureus ATCC 33592 after overnight incubation by broth microdilution assay in presence of 4 ug/ml meropenem. In kind it is functional. Put shortly:
(§1)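 Resensitization screen: compound from a 5 mg/mL DMSO stock, 2-fold serially diluted in MHB from 32 μg/mL final. Antibiotic was held at its CLSI-susceptible level: amoxicillin/clavulanic acid 4/2 μg/mL, cefazolin 8 μg/mL, meropenem 4 μg/mL. Final MRSA inoculum OD600 0.001, overnight at 37 °C with shaking. MRC was the concentration giving no visible overnight growth.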

The test system of data set [2] is Staphylococcus aureus. The data set can be described thus: Antibacterial activity against methicillin-resistant Staphylococcus aureus ATCC BAA-44 after overnight incubation by broth microdilution assay in presence of 8 ug/ml cefazolin. In kind it is functional. Put shortly:
as §1
Background: Dilution methods test growth across graded concentrations, often in twofold steps.

For data set [3], the system named is Staphylococcus aureus. The data set can be described thus: Antibacterial activity against methicillin-resistant Staphylococcus aureus ATCC BAA-44 after overnight incubation by broth microdilution assay in presence of 4 ug/ml amoxicillin and 2 ug/ml clavulanic acid. In kind it is functional. An outline of the steps: as §1
The nature of data set [4]: Cytotoxicity against human HeLa cells after 24 hrs by CellTiter-Glo assay. Type of data set: cell-based. An outline of the steps:
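HeLa cells seeded at 20 000 cells/well in DMEM with 10% FCS and 1% penicillin/streptomycin, grown 16 h at 37 °C, 5% CO2. Medium renewed, then compound added in DMSO to final 0.5–32 μg/mL, triplicate series. After 24 h at 37 °C, plates equilibrated to room temperature and viability read by CellTiter-Glo luminescence.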
On the technique in general: ATP-based viability assays read luminescence as a measure of living cells.

In brackets after ≈: the same amount, converted by molar mass. A value given as a limit tells only on which side of the number the result lay.

A word on the GI50: it is the concentration at which growth is held to half of that of the control.

Turning to `C=C1CCC[C@@H]2N(C)c3ccc(Br)cc3[C@]12CCNS(=O)(=O)c1ccc(Cl)cc1`, the MRC in the data set on Staphylococcus aureus [1], in the data set with Staphylococcus aureus [2] and in the data set on Staphylococcus aureus [3] was over 32 µg/mL each time.

Regarding `C=C1CCC[C@@H]2Nc3ccc(Br)cc3[C@]12CCNS(=O)(=O)c1ccc(I)cc1`, the values for the MRC with Staphylococcus aureus [1], in the data set on Staphylococcus aureus [2] and with Staphylococcus aureus [3] were 32 µg/mL, 4 µg/mL and 4 µg/mL, respectively. For the same molecule, the GI50 at 24 h in data set [4] turned out to be 33 µg/mL (≈ 57.6 µM).

As for `C=C1CCC[C@@H]2N(S(=O)(=O)c3ccc(Cl)cc3)c3ccc(Br)cc3[C@]12CCNS(=O)(=O)c1ccc(Cl)cc1`, the MRC in the data set on Staphylococcus aureus [1], in the data set on Staphylococcus aureus [2] and with Staphylococcus aureus [3] was over 32 µg/mL throughout.

With `C=C1CCC[C@@H]2N(C(=O)c3ccc(Cl)cc3)c3ccc(Br)cc3[C@]12CCNS(=O)(=O)c1ccc(Cl)cc1`, the MRC in the data set on Staphylococcus aureus [1], in the data set with Staphylococcus aureus [2] and with Staphylococcus aureus [3] was over 32 µg/mL in each case.

As for `C=C1CCC[C@@H]2Nc3ccc(Br)cc3[C@]12CCN(C)S(=O)(=O)c1ccc(Cl)cc1`, the MRC in the data set with Staphylococcus aureus [1], in the data set on Staphylococcus aureus [2] and in the data set with Staphylococcus aureus [3] was over 32 µg/mL each time.

As to `C=C1CCC[C@@H]2Nc3ccc(Br)cc3[C@]12CCN(S(=O)(=O)c1ccc(Cl)cc1)S(=O)(=O)c1ccc(Cl)cc1`, the MRC in the data set on Staphylococcus aureus [1], in the data set with Staphylococcus aureus [2] and in the data set with Staphylococcus aureus [3] was over 32 µg/mL in each case.

In the case of `C=C1CCC[C@@H]2Nc3ccc(Br)cc3[C@]12CCN(C(=O)c1ccc(Cl)cc1)S(=O)(=O)c1ccc(Cl)cc1`, the MRC in the data set with Staphylococcus aureus [1], in the data set with Staphylococcus aureus [2] and in the data set with Staphylococcus aureus [3] was over 32 µg/mL each time.

With `C=C1CCC[C@@H]2Nc3ccc(Br)cc3[C@]12CCNS(=O)(=O)c1ccc(Cl)cc1`, the MRC with Staphylococcus aureus [1], in the data set on Staphylococcus aureus [2] and with Staphylococcus aureus [3] was 4 µg/mL each time. This molecule also yielded a GI50 at 24 h in data set [4] of 17.1 µg/mL (≈ 35.5 µM).

`C=C1CCC[C@@H]2Nc3ccc(C)cc3[C@]12CCNS(=O)(=O)c1ccc(Cl)cc1`: the figures for the MRC in the data set with Staphylococcus aureus [1], in the data set with Staphylococcus aureus [2] and in the data set with Staphylococcus aureus [3] were 32 µg/mL, 16 µg/mL and 16 µg/mL, respectively.

As for `C=C1CCC[C@@H]2Nc3ccc(OC)cc3[C@]12CCNS(=O)(=O)c1ccc(Cl)cc1`, the MRC in the data set with Staphylococcus aureus [1], in the data set with Staphylococcus aureus [2] and in the data set with Staphylococcus aureus [3] was over 32 µg/mL each time.

Consider `C=C1CCC[C@@H]2Nc3ccc(F)cc3[C@]12CCNS(=O)(=O)c1ccc(Cl)cc1`, for which the MRC with Staphylococcus aureus [1], in the data set on Staphylococcus aureus [2] and in the data set on Staphylococcus aureus [3] was 16 µg/mL throughout.

As for `C=C1CCC[C@@H]2Nc3ccccc3[C@]12CCNS(=O)(=O)c1ccc(Cl)cc1`, the MRC in the data set with Staphylococcus aureus [1], in the data set with Staphylococcus aureus [2] and in the data set on Staphylococcus aureus [3] was 16 µg/mL each time.

Turning to `C=C1CCC[C@@H]2Nc3c(ccc4ccccc34)[C@]12CCNS(=O)(=O)c1ccc(Cl)cc1`, the MRC with Staphylococcus aureus [1], in the data set with Staphylococcus aureus [2] and in the data set on Staphylococcus aureus [3] was over 32 µg/mL each time.

Consider `C=C1CCC[C@@H]2Nc3c(Br)cccc3[C@]12CCNS(=O)(=O)c1ccc(Cl)cc1`, for which the MRC in the data set on Staphylococcus aureus [1] is 8 µg/mL; in the data set on Staphylococcus aureus [2], 32 µg/mL; in the data set with Staphylococcus aureus [3], over 32 µg/mL.

For the molecule `C=C1CCC[C@@H]2Nc3cc(Br)ccc3[C@]12CCNS(=O)(=O)c1ccc(Cl)cc1`, the MRC in the data set with Staphylococcus aureus [1], with Staphylococcus aureus [2] and in the data set on Staphylococcus aureus [3] was 16 µg/mL in each case.

Regarding `C=C1CCC[C@@H]2Nc3cccc(Br)c3[C@]12CCNS(=O)(=O)c1ccc(Cl)cc1`, the MRC with Staphylococcus aureus [1] was 16 µg/mL; in the data set on Staphylococcus aureus [2] it was 16 µg/mL; with Staphylococcus aureus [3], 32 µg/mL.

`C=C1CCC[C@@H]2Nc3c(F)cc(Cl)cc3[C@]12CCNS(=O)(=O)c1ccc(Cl)cc1`: the MRC with Staphylococcus aureus [1] was 32 µg/mL; in the data set with Staphylococcus aureus [2], 16 µg/mL; with Staphylococcus aureus [3] it was 16 µg/mL.

With `C=C1CCC[C@@H]2Nc3c(Cl)cc(Cl)cc3[C@]12CCNS(=O)(=O)c1ccc(Cl)cc1`, the MRC with Staphylococcus aureus [1], in the data set on Staphylococcus aureus [2] and with Staphylococcus aureus [3] was 4 µg/mL throughout. For the same molecule, in data set [4], growth was halved (GI50 at 24 h) at 13.6 µg/mL (≈ 28.8 µM).

Take `C=C1CCC[C@@H]2Nc3c(F)cc(Br)cc3[C@]12CCNS(=O)(=O)c1ccc(Cl)cc1`: the MRC came to 4 µg/mL in the data set with Staphylococcus aureus [1], 4 µg/mL in the data set on Staphylococcus aureus [2] and 2 µg/mL with Staphylococcus aureus [3]. The GI50 at 24 h in data set [4] is 18.1 µg/mL (≈ 36.2 µM).

Turning to `C=C1CCC[C@@H]2Nc3ccc(Br)cc3[C@]12CCN`, the MRC with Staphylococcus aureus [1], with Staphylococcus aureus [2] and in the data set on Staphylococcus aureus [3] was 32 µg/mL each time.

Regarding `C=C1CCC[C@@H]2Nc3ccc(Br)cc3[C@]12CCNC(=O)C(F)(F)F`, the MRC in the data set on Staphylococcus aureus [1] is 32 µg/mL; with Staphylococcus aureus [2] it was over 32 µg/mL; in the data set on Staphylococcus aureus [3], over 32 µg/mL.

On to `C=C1CCC[C@@H]2Nc3ccc(Br)cc3[C@]12CCNC(=O)CCCC`, for which the results for the MRC in the data set on Staphylococcus aureus [1], with Staphylococcus aureus [2] and in the data set on Staphylococcus aureus [3] were 32 µg/mL, over 32 µg/mL and over 32 µg/mL, respectively.

Turning to `C=C1CCC[C@@H]2Nc3ccc(Br)cc3[C@]12CCNC(=O)c1ccc(Cl)cc1`, the MRC in the data set on Staphylococcus aureus [1], in the data set on Staphylococcus aureus [2] and in the data set with Staphylococcus aureus [3] was over 32 µg/mL each time.

Take `C=C1CCC[C@@H]2Nc3ccc(Br)cc3[C@]12CCNS(=O)(=O)c1ccccc1`: the MRC was found to be 16 µg/mL in the data set on Staphylococcus aureus [1], 8 µg/mL with Staphylococcus aureus [2] and 8 µg/mL with Staphylococcus aureus [3].

Take `C=C1CCC[C@@H]2Nc3ccc(Br)cc3[C@]12CCNS(=O)(=O)c1ccc(C)cc1`: the MRC in the data set on Staphylococcus aureus [1], in the data set with Staphylococcus aureus [2] and in the data set with Staphylococcus aureus [3] was over 32 µg/mL in each case.

With `C=C1CCC[C@@H]2Nc3ccc(Br)cc3[C@]12CCNS(=O)(=O)c1ccc(F)cc1`, the MRC in the data set with Staphylococcus aureus [1], in the data set with Staphylococcus aureus [2] and in the data set on Staphylococcus aureus [3] was over 32 µg/mL throughout.

As to `C=C1CCC[C@@H]2Nc3ccc(Br)cc3[C@]12CCNS(=O)(=O)c1ccc(Br)cc1`, the MRC stood at 8 µg/mL with Staphylococcus aureus [1], 4 µg/mL in the data set on Staphylococcus aureus [2] and 4 µg/mL in the data set on Staphylococcus aureus [3]. In addition, halving of growth in data set [4] (GI50 at 24 h) required 40 µg/mL (≈ 76 µM).

With `C=C1CCC[C@@H]2Nc3ccc(Br)cc3[C@]12CCNS(=O)(=O)c1ccc(Cl)c(Cl)c1`, the MRC was 4 µg/mL with Staphylococcus aureus [1], 2 µg/mL in the data set on Staphylococcus aureus [2] and 4 µg/mL with Staphylococcus aureus [3]. This molecule also registered a GI50 at 24 h in data set [4] of 12.8 µg/mL (≈ 24.8 µM).

For `C=C1CCC[C@@H]2Nc3ccc(Br)cc3[C@]12CCNS(=O)(=O)c1ccc(Cl)cc1Cl`, the results for the MRC in the data set on Staphylococcus aureus [1], in the data set with Staphylococcus aureus [2] and with Staphylococcus aureus [3] were 4 µg/mL, over 32 µg/mL and 8 µg/mL, respectively.

With `C=C1CCC[C@@H]2Nc3ccc(Br)cc3[C@]12CCNS(=O)(=O)c1ccc(C#N)cc1`, the MRC in the data set on Staphylococcus aureus [1] turned out to be 16 µg/mL; in the data set on Staphylococcus aureus [2], 8 µg/mL; in the data set with Staphylococcus aureus [3], 16 µg/mL.

For the molecule `C=C1CCC[C@@H]2Nc3ccc(Br)cc3[C@]12CCNS(=O)(=O)c1ccc(NC(C)=O)cc1`, the values for the MRC in the data set with Staphylococcus aureus [1], with Staphylococcus aureus [2] and in the data set with Staphylococcus aureus [3] were 32 µg/mL, over 32 µg/mL and over 32 µg/mL, respectively.

Consider `C=C1CCC[C@@H]2Nc3ccc(Br)cc3[C@]12CCNS(=O)(=O)c1ccccn1`, for which the MRC in the data set with Staphylococcus aureus [1], in the data set on Staphylococcus aureus [2] and in the data set on Staphylococcus aureus [3] was 32 µg/mL throughout.

Turning to `C=C1CCC[C@@H]2Nc3ccc(Br)cc3[C@]12CCNS(=O)(=O)c1ccc([N+](=O)[O-])cc1`, the MRC in the data set on Staphylococcus aureus [1], in the data set on Staphylococcus aureus [2] and in the data set with Staphylococcus aureus [3] was over 32 µg/mL throughout.

For the molecule `C=C1CCC[C@@H]2Nc3ccc(Br)cc3[C@]12CCNS(=O)(=O)c1ccc(N)cc1`, the MRC in the data set on Staphylococcus aureus [1], in the data set on Staphylococcus aureus [2] and in the data set with Staphylococcus aureus [3] was 16 µg/mL in each case.

As for `C=C1CCC[C@@H]2Nc3c(F)cc(Br)cc3[C@]12CCNS(=O)(=O)c1ccc(C)cc1`, the MRC in the data set on Staphylococcus aureus [1], in the data set with Staphylococcus aureus [2] and in the data set on Staphylococcus aureus [3] was 4 µg/mL in each case. In data set [4], this molecule registered a GI50 at 24 h of 22 µg/mL (≈ 45.9 µM).

Take `C=C1CCC[C@@H]2Nc3c(F)cc(Br)cc3[C@]12CCNS(=O)(=O)c1ccc(F)cc1`: the MRC with Staphylococcus aureus [1], in the data set on Staphylococcus aureus [2] and with Staphylococcus aureus [3] was 4 µg/mL each time. In data set [4], the GI50 at 24 h came out at 18.3 µg/mL (≈ 37.9 µM).

For `C=C1CCC[C@@H]2Nc3c(F)cc(Br)cc3[C@]12CCNS(=O)(=O)c1ccc(I)cc1`, the results for the MRC in the data set with Staphylococcus aureus [1], with Staphylococcus aureus [2] and in the data set with Staphylococcus aureus [3] were 4 µg/mL, 2 µg/mL and 4 µg/mL, respectively. The molecule further registered a GI50 at 24 h in data set [4] of 19.6 µg/mL (≈ 33.1 µM).

Consider `C=C1CCC[C@@H]2Nc3c(F)cc(Br)cc3[C@]12CCNS(=O)(=O)c1ccc(Cl)c(Cl)c1`, for which the MRC in the data set on Staphylococcus aureus [1], in the data set with Staphylococcus aureus [2] and with Staphylococcus aureus [3] was 4 µg/mL throughout. This molecule showed a GI50 at 24 h in data set [4] of 31 µg/mL (≈ 58 µM).
